In ChEMBL document CHEMBL4311987, “Discovery of novel allosteric site and covalent inhibitors of FBPase with potent hypoglycemic effects” (Eur J Med Chem, 2019):

System: Hepatocyte
Assay: Cytotoxicity against C57BLKS rat Primary hepatocytes assessed as cell viability by measuring cellular protein level at 25 to 100 uM in presence of insulin and glucose by bicinchoninic acid method
Assay type: cell-based
In short: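 Primary hepatocytes isolated from rat, cultured overnight in DMEM with 10% FBS, then exposed to compounds. Cellular protein per group measured by bicinchoninic acid (BCA) method as a viability control. The same protein values serve to normalize glucose, TG and TC contents. Pathological stimulation where applicable: 1 µM dexamethasone plus 200 µM cAMP, or 25 mM glucose plus 500 nM insulin for 24 h. Means ± SEM, four independent experiments.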

In the case of `CCOC(=O)C(C)(C)Oc1ccc(F)c(/C=C/[N+](=O)[O-])c1`, the Activity is reported as “Non-Toxic”.
